Test [1] concerns Plasmodium falciparum. The test can be described thus: Antimicrobial activity against Plasmodium falciparum 3D7 infected in erythrocytes assessed as schizont-stage maturation at 500 nM after 4 to 24 hrs by Giemsa-staining based microscopy relative to control. Format: functional, organism-based.
For test [2], the system named is Plasmodium falciparum. The test can be described thus: Antimicrobial activity against Plasmodium falciparum 3D7 infected in erythrocytes assessed as ring-stage maturation at 500 nM after 4 to 24 hrs by Giemsa-staining based microscopy relative to control. Format: functional, organism-based.
The nature of test [3]: Inhibition of Plasmodium falciparum recombinant FKBP35 using Succ-Ala-Leu-Pro-Phe-pNA as substrate after 30 mins by UV-Vis spectrophotometry in presence of alpha-chymotrypsin.
The species entered for another test is Homo sapiens. In words: Inhibition of human recombinant calcineurin phosphatase activity using RII phosphopeptide as substrate incubated 10 to 30 mins prior to substrate addition by spectrophotometry.
Test [4] relates to Plasmodium falciparum. The test can be described thus: Antimicrobial activity against mid-ring stage Plasmodium falciparum 3D7 infected in erythrocytes assessed as reduction in trophozoite stage development at 500 nM after 16 to 24 hrs by Giemsa-staining based microscopy relative to control. The class given is functional, organism-based. A digest of the protocol:
(§1)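 Highly synchronized ring-infected erythrocytes (3D7) followed over one full 48 h intraerythrocytic cycle with inhibitor, chloroquine, artemisinin, or no treatment. Parasitaemia (%) and morphology were scored from Giemsa-stained smears every 8 h, with untreated parasites as reference.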

The nature of test [5]: Inhibition of Plasmodium vivax recombinant FKBP35 using Succ-Ala-Leu-Pro-Phe-pNA as substrate after 30 mins by UV-Vis spectrophotometry in presence of alpha-chymotrypsin.
For test [6], the system named is Plasmodium falciparum. In words: Antimicrobial activity against Plasmodium falciparum 3D7 infected in erythrocytes assessed as impairment of trophozoite-stage maturation at 500 nM after 8 hrs by Giemsa-staining based microscopy relative to control. Format: functional, organism-based.
Test [7] concerns Plasmodium falciparum. In words: Antimicrobial activity against mid-ring stage Plasmodium falciparum 3D7 infected in erythrocytes assessed as reduction in parasitemia at 500 nM after 8 hrs by Giemsa-staining based microscopy relative to control. Format: functional, organism-based. In a few lines:
as §1

Test [8] deals with Plasmodium falciparum. In words: Antimicrobial activity against Plasmodium falciparum 3D7 infected in erythrocytes assessed as disintegration of trophozoite-stage maturation at 500 nM after 16 hrs by Giemsa-staining based microscopy relative to control. The class given is functional, organism-based.
Test [9] relates to Plasmodium falciparum. In words: Antimicrobial activity against mid-ring stage Plasmodium falciparum 3D7 infected in erythrocytes assessed as change in parasite morphology at 500 nM after 8 hrs by Giemsa-staining based microscopy relative to control. Format: functional, organism-based. In a few lines: as §1
The test system of test [10] is Plasmodium falciparum. The test can be described thus: Antimicrobial activity against mid-ring stage Plasmodium falciparum 3D7 infected in erythrocytes assessed as death and disintegration of parasite at 500 nM after 16 to 24 hrs by Giemsa-staining based microscopy relative to control. The class given is functional, organism-based. A digest of the protocol: as §1

The source made the active and inactive calls. The rule behind the calls is not given here.

Take `O=C(NNC(=O)C12CC3CC(CC(C3)C1)C2)c1cccc2ccccc12`: the outcome in the test with Plasmodium falciparum [1] and in the test with Plasmodium falciparum [2] was inactive. For the same molecule, the IC50 in [3] was found to be 49.3 nM.
Consider `C=CC[C@@H]1/C=C(\C)C[C@H](C)C[C@H](OC)[C@H]2O[C@@](O)(C(=O)C(=O)N3CCCC[C@H]3C(=O)O[C@H](/C(C)=C/[C@@H]3CC[C@@H](O)[C@H](OC)C3)[C@H](C)[C@@H](O)CC1=O)[C@H](C)C[C@@H]2OC`, for which the inhibition result in the test listed under Homo sapiens was “Active”.
Consider `O=C(NNC(=O)C12CC3CC(CC(C3)C1)C2)c1ccncc1`, for which the result in the test on Plasmodium falciparum [1], in the test with Plasmodium falciparum [7], with Plasmodium falciparum [9] and in the test on Plasmodium falciparum [2] was inactive. Also, the outcome with Plasmodium falciparum [4], in the test with Plasmodium falciparum [6], with Plasmodium falciparum [8] and in the test on Plasmodium falciparum [10] was Active. The figures for the half-inhibitory concentration (IC50) in [5] and in test [3] were 75 nM and 83 nM, respectively. In addition, the inhibition result in the test filed under Homo sapiens is “inactive”.
In the case of `CCN(CC)CCCC(C)Nc1ccnc2cc(Cl)ccc12` (stereo not drawn), the outcome in the test with Plasmodium falciparum [4] and with Plasmodium falciparum [10] was Active. Also, the result in the test on Plasmodium falciparum [7] and in the test on Plasmodium falciparum [9] was inactive.
Regarding `O=C(NNC(=O)C12CC3CC(CC(C3)C1)C2)c1ccccc1`, the outcome with Plasmodium falciparum [1] and in the test on Plasmodium falciparum [2] was inactive. Also, the IC50 in [3] came to 94.8 nM.
For the molecule `C[C@@H]1CC[C@H]2[C@@H](C)C(=O)O[C@@H]3O[C@@]4(C)CC[C@@H]1[C@]32OO4`, in the test on Plasmodium falciparum [7], the outcome was Active.
